Like-named read-outs stand apart in the source and are kept apart here.
Assays:
uPAR•uPAATF interaction [1] = biological target: T1, uPAR•uPAATF interaction (Homo sapiens, UniProt Q03405); assay: Microtiter-based ELISA for uPAR•uPAATF; format: binding
Procedure, shortened: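 Wells were coated with uPA_ATF (2 µg·mL⁻¹ in PBS, 2 h, 4 °C) and blocked 1 h at room temperature. Purified uPAR lacking the GPI anchor (75 nM, PBS with 0.025% Triton X-100) was added with test compound for 30 min. Compound was screened at 50 µM or titrated 100 to 0.4 µM, with 1% DMSO final. After washing, bound uPAR was detected by biotinylated anti-uPAR antibody (1 h), streptavidin-HRP (20 min) and TMB/H₂O₂ with H₂SO₄ stop; n = 2.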

uPAR [2] = biological target: T2, uPAR (Homo sapiens, UniProt Q03405); assay: Fluorescence polarization, displacement of AE147-FAM peptide from uPAR; format: binding
T2 sequence (Q03405 23-305 limits assumed): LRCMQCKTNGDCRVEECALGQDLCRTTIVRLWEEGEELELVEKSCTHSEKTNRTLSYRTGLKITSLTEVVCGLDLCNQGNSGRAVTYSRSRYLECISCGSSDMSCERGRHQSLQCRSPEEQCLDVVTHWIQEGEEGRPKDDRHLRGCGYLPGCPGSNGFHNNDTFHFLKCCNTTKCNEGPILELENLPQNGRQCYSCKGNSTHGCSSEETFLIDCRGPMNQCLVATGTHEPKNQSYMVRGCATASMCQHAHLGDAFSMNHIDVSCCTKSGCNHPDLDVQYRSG
Procedure, shortened: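 Test compound was serially diluted in DMSO, then in PBS with 0.01% Triton X-100 (final 100 µM to 0.046 µM). It was preincubated at least 15 min with uPAR before AE147-FAM peptide was added. Final levels were 320 nM uPAR, 100 nM peptide and 2% DMSO. Polarization was read at ex 485/em 530 nm in duplicate. Peptide-only and uPAR + peptide controls were run in quadruplicate.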

[3] = test system: FAK phosphorylation in MDA-MB-231 cells; assay: Western blot for phospho-FAK; format: cell-based, human
Procedure, shortened: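 MDA-MB-231 lysates were made in RIPA buffer with protease and phosphatase inhibitors. Thirty micrograms of protein were resolved on 10% SDS-PAGE and transferred to nitrocellulose. Blots were probed overnight at 4 °C for total FAK, phospho-FAK (Y397) or actin. Dye-conjugated anti-mouse or anti-rabbit secondaries were detected by infrared fluorescence imaging.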

[4] = biological target: VTN•uPAR•uPAATF interaction (Homo sapiens, UniProt Q03405); assay: Microtiter-based ELISA for uPAR•VTN; format: binding
Chain of VTN•uPAR•uPAATF interaction (Q03405 23-305 limits assumed): as above
Procedure, shortened: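 Full-length VTN (5 µg·mL⁻¹, carbonate buffer pH 9.6) was coated 12 h at 4 °C, then blocked 1 h at room temperature. Wells received 120 nM uPAR•uPA_ATF complex in PBS with 0.01% Triton X-100 plus test compound for 60 min. Compound was screened at 50 µM or titrated 100 to 0.4 µM, with 1% DMSO final. Bound uPAR was detected by biotinylated anti-uPAR antibody (1 h), streptavidin-HRP (20 min) and TMB/H₂O₂ with H₂SO₄ stop; n = 2.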

[5] = test system: Rac1 activation in MDA-MB-231 cells; assay: Rac1 pull-down assay; format: cell-based, human
uPAR [6] = biological target: T2, uPAR; assay: Saturation transfer difference; format: binding; conditions: 438 µM 7, uPAR 50 fold less
[7] = biological target: uPAR•uPA binding on HEK-293-uPAR cells (Homo sapiens, UniProt Q03405); assay: FACS analysis of FITC-conjugated uPA binding to HEK-293-uPAR cells; format: cell-based; conditions: read-out: inhibition of uPA-FITC binding to uPAR (FACS)
Chain of uPAR•uPA binding on HEK-293-uPAR cells (Q03405 23-305 limits assumed): as above

uPAR [8] = biological target: T2, uPAR; assay: Isothermal titration calorimetry of 7 against purified uPAR; format: binding
MDA-MB-231 cells [9] = assay: MTT cell viability assay; format: cell-based, human; conditions: MDA-MB-231, 100 µM
Procedure, shortened: (§1)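 MDA-MB-231 cells were grown in DMEM with 10% FBS and 1% penicillin/streptomycin at 37 °C, 5% CO₂. Cells (10⁴/well) were plated overnight, then treated 3 days with test compound or DMSO control. MTT (20 µl of 5 mg/ml) was added for 2 h at 37 °C. Viable cells were quantified by absorbance at 570 nm with 630 nm reference.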

MTT cell viability assay = format: cell-based, human; conditions: human, MDA-MB-231 cells
Procedure, shortened: as §1

MDA-MB-231 cells [10] = assay: Boyden Matrigel invasion chamber assay; format: cell-based; conditions: Homo sapiens, MDA-MB-231, 16 h, read-out: IC50 for MDA-MB-231 cell invasion
Procedure, shortened: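 MDA-MB-231 cells were serum-starved 4 h. Matrigel inserts had fibronectin (30 ng µl⁻¹) coated on the underside overnight at 4 °C and were equilibrated 2 h in serum-free medium. The upper chamber received 5 × 10⁴ cells in 0.1% FBS medium with test compound or 1% DMSO. The lower chamber held 10% FBS medium with the same compound. After 16 h at 37 °C, invaded cells were methanol-fixed, hematoxylin-stained and counted in ten 200× fields; n = 3.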

uPAR•uPAATF interaction [11] = biological target: T1, uPAR•uPAATF interaction; format: binding

T1 sequence (Q03405 23-305 limits assumed): as above

With `CCCCCCOc1cccc(N2C(=O)C(O)=C(C(=O)c3ccccc3)C2c2ccc(CC)cc2)c1` (stereo not drawn) [Compound 1, 4-benzoyl-5-(4-ethylphenyl)-1-(3-(hexyloxy)phenyl)-3-hydroxy-1H-pyrrol-2(5H)-one] the IC50 (uPAR•uPAATF interaction [1]) was 58 µM and the Ki (uPAR [2]) was 4.2 µM.

With `Cc1ccc(N2C(=O)C(O)=C(C(=O)c3ccc(Cl)cc3)C2c2cccc(F)c2)cc1Br` (stereo not drawn) [Compound 7, 1-(3-bromo-4-methylphenyl)-4-(4-chlorobenzoyl)-5-(3-fluorophenyl)-3-hydroxy-1H-pyrrol-2(5H)-one] the “FAK phosphorylation at Y397” value [3] was “significantly inhibited”, the IC50 [4] was 32.8 µM and the Rac1 activation [5] was “inhibited Rac1 activation in a concentration-dependent manner”. The IC50 (uPAR•uPAATF interaction [1]; IC50 for inhibition of uPAR•uPAATF interaction (ELISA), 75 nM uPAR, immobilized uPAATF) was 18 µM, the “direct binding to uPAR (STD-NMR and ITC)” value (uPAR [6]) was “binds directly to uPAR” and the inhibition at 100 µM [7] was roughly 40%. For the same compound, the Kd (uPAR [8]) was 17.2 µM, the “enthalpy (ΔH) (ITC)” value (uPAR [8]; 25 °C) was -6.4 kcal/mol and the “entropy (ΔS) (ITC)” value (uPAR [8]; 25 °C) was 0.01 kcal/mol. The cytotoxicity (MDA-MB-231 cells [9]) was “not cytotoxic”, the viability at 3 days, 100 µM (MTT cell viability assay) was greater than 80% and the IC50 (MDA-MB-231 cells [10]) was 35 µM. The IC50 (uPAR•uPAATF interaction [11]) was 12.9 µM.

— paper PMC4654616 (ACS chemical biology, 2015)
